The term IC50 denotes the point on the concentration scale where inhibition reaches its midpoint. Read a high IC50 as lower potency. One may read the CC50 as the concentration at which the toxic effect on the cells reaches its halfway point.

Data on twelve compounds can be found in ChEMBL document CHEMBL3259603, “Antiprotozoal activity and DNA binding of N-substituted N-phenylbenzamide and 1,3-diphenylurea bisguanidines” (Eur J Med Chem, 2014).

The test system of series [1] is Trypanosoma brucei rhodesiense. Kind of series: Antimicrobial activity against trypomastigote stage of Trypanosoma brucei rhodesiense STIB900 infected in rat L6 cells after 96 hrs by Alamar Blue assay. The format is functional, organism-based. Particulars: STIB900, L6, 96 h. An outline of the steps: (§1)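 Alamar blue-based viability assays were run on bloodstream T. b. rhodesiense STIB900 and on rat skeletal myoblast L6 cells. Podophyllotoxin was the reference drug for L6.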
A general note: The colour change of resazurin is a common sign of viable cells or microbes.

For another series, the system named is Plasmodium falciparum. Nature of the series: Antimicrobial activity against intraerythrocytic stage of Plasmodium falciparum NF54 infected in human erythrocytes by [3H]hypoxanthine incorporation assay. The format is functional, organism-based. An outline of the steps:
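Erythrocytic P. falciparum NF54 (chloroquine-sensitive) was tested with a [³H]hypoxanthine incorporation read-out.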

A short description of series [2]: Cytotoxicity against rat L6 cells. The format is cell-based. An outline of the steps:
as §1

A short description of series [3]: Selectivity index, ratio of CC50 for rat L6 cells to IC50 for Trypanosoma brucei rhodesiense. The format is functional. An outline of the steps:
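Selectivity index was calculated as L6 CC₅₀ divided by the T. b. rhodesiense IC₅₀, both from the Alamar blue assays.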

Series [4] can be described thus: Selectivity index, ratio of CC50 for rat L6 cells to IC50 for Plasmodium falciparum NF54.
For series [5], the system named is Trypanosoma brucei rhodesiense. Kind of series: Antimicrobial activity against bloodstream form of Trypanosoma brucei rhodesiense STIB900 infected in acute HAT NMRI mouse model assessed as mean day of relapse at 20 mg/kg, ip administered for 4 days. To be noted: route intraperitoneal. The format is functional. An outline of the steps: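 Acute-stage mouse model infected with T. b. rhodesiense STIB900, in groups of four mice. Compound was formulated in 100% DMSO and diluted 10-fold in distilled water. It was given on four consecutive days from day 3 post-infection at 0.1 mL/10 g. Three infected mice were left untreated. Parasitaemia was checked in tail-blood smears up to day 60; relapse-free mice were counted as cured. Mean relapse day is the post-infection day of relapse.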

A further series concerns Mus musculus. Kind of series: Acute toxicity in NMRI mouse infected with bloodstream form of Trypanosoma brucei rhodesiense STIB900 at 20 mg/kg, ip administered for 4 days. The format is organism-based. Further details: dose 20 mg/kg, route intraperitoneal. Particulars: in vivo, 96 h.
Series [6] is described as follows: Binding affinity to 5'-biotin-CGAATTCGTCTCCGAATTCG-3' hairpin DNA (unknown origin) after 5 mins by SPR analysis. In a few lines: (§2)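 SPR at 25 °C in MES buffer (10 mM MES, 1 mM EDTA, 100 mM NaCl, 0.005% P20, pH 6.25). Biotinylated hairpins were captured on streptavidin chips to about 400 RU, with a blank reference flow cell. A compound dilution series (from 5 mM stocks) was injected at 20 µL/min with 5 min association and 5 min dissociation. Surfaces were regenerated with 200 mM NaCl/10 mM NaOH. Equilibrium constants came from fits to a one- or two-site model.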
(In general: SPR reads the build-up and loss of mass on a sensor chip optically.)

A short description of series [7]: Binding affinity to 5'-biotin-CATATATATCCCCATATATATG-3' hairpin DNA (unknown origin) after 5 mins by SPR analysis. In a few lines: as §2
For series [8], the system named is Trypanosoma brucei rhodesiense. Nature of the series: Antimicrobial activity against bloodstream form of Trypanosoma brucei rhodesiense STIB900 infected in acute HAT NMRI mouse model assessed as mean day of relapse at 5 mg/kg, ip administered for 4 days. Particulars: route intraperitoneal. The format is functional.
Series [9] relates to Trypanosoma brucei rhodesiense. Kind of series: Antimicrobial activity against bloodstream form of Trypanosoma brucei rhodesiense STIB900 infected in acute HAT NMRI mouse model assessed as mean day of relapse at 50 mg/kg, po administered for 4 days. The format is functional.
The subject of the next series is Trypanosoma brucei. Nature of the series: Antimicrobial activity against Trypanosoma brucei GVR35 infected in NMRI mouse late stage model at 20 mg/kg, ip administered for 5 days. The format is functional, organism-based. Further details: dose 20 mg/kg.
Series [10] can be described thus: Binding affinity to 5'-biotin-CGCGCGCGTTTTCGCGCGCG-3' hairpin DNA (unknown origin) hairpin DNA after 5 mins by SPR analysis. An outline of the steps:
as §2

The nature of series [11]: Selectivity ratio of K for 5'-biotin-CGAATTCGTCTCCGAATTCG-3' hairpin DNA (unknown origin) to K for 5'-biotin-CATATATATCCCCATATATATG-3' hairpin DNA (unknown origin).

Activity calls are given as the source filed them. The rule behind the calls is not given here.

In the case of `N/C(=N\OC1CCCCO1)Nc1ccc(NC(=O)c2ccc(N/C(N)=N/OC3CCCCO3)cc2)cc1` (configuration not stated), the IC50 in series [1] was 51.4 µM; in the series with Plasmodium falciparum, 42.6 µM. Further, the CC50 in [2] was determined as 160 µM.
As for `N/C(=N\O)Nc1ccc(NC(=O)c2ccc(N/C(N)=N/O)cc2)cc1`, the values for the IC50 (in series [1]; in the series on Plasmodium falciparum) were 4.88 µM and 3.58 µM, respectively. The compound also yielded a CC50 in series [2] of 100 µM.
Consider `C/N=C(\N)Nc1ccc(NC(=O)c2ccc(N/C(N)=N/C)cc2)cc1.Cl`, for which the half-inhibitory concentration (IC50) amounted to 0.177 µM in series [1] and 1.02 µM in the series with Plasmodium falciparum. Also, the “Ratio CC50/IC50” value in series [3] stood at 977; in [4], 169. In series [2], this compound showed a CC50 of 173 µM.
Taken in the same sequence, the figures for `C/N=C(\N)Nc1ccc(NC(=O)Nc2ccc(N/C(N)=N/C)cc2)cc1.Cl` were 0.264 µM, 0.192 µM, 670, 922 and 177 µM.
For the compound `Nc1nc(N)nc(Nc2ccc([As]3SCC(CO)S3)cc2)n1` (configuration not stated) [MELARSOPROL], the “Ratio CC50/IC50” value in series [3] is reported as >1000.
With `CO/N=C(\N)Nc1ccc(NC(=O)c2ccc(N/C(N)=N/OC)cc2)cc1`, the IC50 is 56 µM in series [1] and 7.49 µM in the series with Plasmodium falciparum. The midpoint of cytotoxicity in series [2], the CC50, lay at 141 µM.
`CC(C)/N=C(\N)Nc1ccc(NC(=O)Nc2ccc(N/C(N)=N/C(C)C)cc2)cc1.Cl`: the values for the IC50 (in series [1]; in the series on Plasmodium falciparum) were 0.049 µM and 0.437 µM, respectively. In addition, the “Ratio CC50/IC50” value in [3] worked out at 2571; in series [4], 288. Further, in series [2], the midpoint of cytotoxicity, the CC50, lay at 126 µM. The Time in [5] is 10 days. Also, in the series on Mus musculus, the Activity result is reported as “Toxic”.
As for `CC/N=C(\N)Nc1ccc(NC(=O)Nc2ccc(N/C(N)=N/CC)cc2)cc1.Cl`, the IC50 in series [1] was found to be 0.09 µM; with Plasmodium falciparum it was 0.397 µM. Besides, the “Ratio CC50/IC50” value in series [3] stood at 1289; in [4], 292. It took 116 µM to reach half-maximal cytotoxicity in series [2] (CC50). Also, the Time in [5] came out at 18.3 days. For the same compound, the Activity result in the series with Mus musculus is listed as “Toxic”. Besides, the values for the K in series [6] and in series [7] were 0.19 ×10⁵ /M and 0.15 ×10⁵ /M, respectively.
Regarding `N=C(N)Nc1ccc(NC(=O)c2ccc(NC(=N)N)cc2)cc1`, the Time in series [8] and in series [9] was >60 days each time. The outcome with Trypanosoma brucei was inactive.
As to `N/C(=N\OCc1ccccc1)Nc1ccc(NC(=O)c2ccc(N/C(N)=N/OCc3ccccc3)cc2)cc1`, the figures for the IC50 (in series [1]; with Plasmodium falciparum) were 3.13 µM and 2.83 µM, respectively. The CC50 in [2] is 6.6 µM.
On to `CC/N=C(\N)Nc1ccc(NC(=O)c2ccc(N/C(N)=N/CC)cc2)cc1.Cl`, for which the IC50 in series [1] was determined as 0.009 µM; in the series on Plasmodium falciparum, 0.232 µM. Also, the figures for the “Ratio CC50/IC50” value in series [3] and in series [4] were 13111 and 509, respectively. In [2], this compound came in with a 50% cytotoxic concentration (CC50) of 118 µM. The Time in series [5] is >60 days. The K in series [6] is 8.1 ×10⁵ /M; in series [7] it was 5.2 ×10⁵ /M; in series [10], < 1 ×10⁵ /M. For the same compound, the Selectivity ratio in series [11] is 1.5.
On to `CC(C)/N=C(\N)Nc1ccc(NC(=O)c2ccc(N/C(N)=N/C(C)C)cc2)cc1.Cl`, for which the concentration for half-maximal inhibition (IC50) in [1] was found to be 0.011 µM; in the series with Plasmodium falciparum, 0.446 µM. Besides, the “Ratio CC50/IC50” value in series [3] is given as 9364; in series [4], 231. Also, in series [2], the CC50 came to 103 µM. In addition, the Time in [5] was >60 days. Besides, the K in [6] was 9.8 ×10⁵ /M; in [7] it was 4 ×10⁵ /M; in [10], < 1 ×10⁵ /M. Moreover, in [11], the Selectivity ratio was 2.5.
